Bioassay records deposited in PubChem BioAssay by Broad Institute.
Shown are actives, neighbours in structure and some others; about 1.4% of the full set was active somewhere.
DYRK1A inh: Dyrk1A (rat) kinase inhibition | Q63470 | ADP-Glo luminescence, NFATc1 peptide | inhibition, % at 12.5 µM | 310,000 tested, 0.43% active | AID 504441; in the data active = inhibition above about 50%;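 note: plate controls were vehicle with enzyme for no effect and no enzyme for full effect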
CAL PDZ FP-1: blocks peptide binding to the human CAL PDZ domain; purified CAL PDZ, TMR-peptide fluorescence polarization, 1 h; 300,000 tested, 0.92% active; AID 602252; Q9HD26; inhibition, % at 24.9 µM;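 active = mean inhibition of at least 30% with at least half of replicates also reaching 30%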;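 note: 0% = DMSO neutral control and 100% = excess unlabeled competitor peptide PRC23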
CAL PDZ FP-2: blocks peptide binding to human CAL PDZ domain; Q9HD26; purified CAL PDZ, TMR-peptide fluorescence polarization, 1 h; inhibition, % at 20 µM; 330,000 tested, 0.02% active; AID 504414;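 active = highest replicate inhibition of at least 40%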;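 note: plate controls were DMSO neutral control wells for no effect and unlabeled competitor peptide control wells for full effect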
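System: tagged CAL PDZ domain. Schedule: 1 h room-temperature incubation prior to read. Signal: fluorescence polarization (mP). Measure: percent inhibition from loss of millipolarization.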
ARNT-TACC3 inh: ARNT/TACC3 interaction disruption; Q9Y6A5; 390,000 tested, 0.66% active; AID 623870; AlphaScreen His-ARNT PAS-B/GST-TACC3 binding, luminescence; TACC3 fragment carries E629A point mutation; inhibition, % at 9.99 µM;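 active = mean inhibition of replicates at least 50% and at least half of replicates each reaching 50%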;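 note: 0% = complete ARNT plus TACC3 wells and 100% = ARNT alone without TACC3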
* = called active by the depositor; · = not tested or not shown; + = active, no number.

SMILES	DYRK1A inh	CAL PDZ FP-1	CAL PDZ FP-2	ARNT-TACC3 inh
COc1ccc(OC)c(NC(=O)c2ccc(NC(C)=O)cc2)c1	-4.5	-0.5	-0.5	-5.7
CC1CN(C(=O)COC(=O)c2cccc(S(=O)(=O)N3CCc4ccccc43)c2)CC(C)O1 (configuration not stated)	0.7	59.4*	19.4	0.4
CCNC(=O)Nc1ccc2c(c1)C(=O)N(C)[C@H]1CC[C@@H](CC(=O)N[C@H](C)c3ccccc3)O[C@H]1CO2	·	·	·	+
CC1=C(C)C(=O)C(N2CCOCC2)=CC1=O	0.2	-7.0	-0.4	9.3
O=C(COC(=O)Cc1ccc(S(=O)(=O)N2CCOCC2)s1)Nc1ccc(F)cc1F	·	44.8*	0.0	-7.3
Cc1c(NC(=O)CN2C(=O)c3ccc([N+](=O)[O-])cc3C2=O)c(=O)n(-c2ccccc2)n1C	0.8	55.4*	-0.7	0.7
C[C@@H]1CN([C@H](C)CO)C(=O)c2cc(NC(=O)CCCN(C)C)ccc2O[C@@H]1CN(C)Cc1ccc(C(F)(F)F)cc1	·	·	·	-3.6
CC(=O)N/N=C/c1cc(C(C)(C)C)cc(/C=N/NC(C)=O)c1O	1.7	10.9	-2.1	62.5*
CCOc1ccc(NC(=O)NCc2ccccn2)cc1	0.5	-0.2	-2.0	-4.7
OC(c1ccccc1)C(NCCNCc1ccccc1)c1ccccc1 (configuration not stated)	4.8	164.9*	-0.4	3.4
CCC(c1nnc(SCC(=O)Nc2cc(C)on2)o1)N(C)C (configuration not stated)	2.2	·	-0.6	75.5*
Cc1cn(CC(=O)NCc2ccccn2)c(=O)[nH]c1=O	6.8	+	-0.2	-4.9
CCOc1cc(N2CCOCC2)c(OCC)cc1NC(=O)c1cc(C)cc(C)c1	·	76.1*	0.6	-2.4
C[C@H]1CCCCO[C@H](CN(C)Cc2ccc3c(c2)OCO3)[C@@H](C)CN([C@@H](C)CO)C(=O)c2cc(NC(=O)Nc3ccc(C(F)(F)F)cc3)ccc2O1	·	·	·	57.4*
Cc1cc(C)nc(Nc2n[nH]c(-c3cccc4ccccc34)n2)n1	0.1	-1.0	-2.0	-24.3
Nc1ccc(N=Nc2ccccc2)c2ccccc12	1.8	0.1	-0.6	10.0
CCCCn1c(N2CCCC2)nc2c1c(=O)[nH]c(=O)n2C	-0.9	-2.3	·	4.1
C[C@@H]1CCCCO[C@@H](CN(C)C)[C@@H](C)CN([C@H](C)CO)C(=O)c2cc(NC(=O)Nc3cccc4ccccc34)ccc2O1	·	·	·	-3.7
O=S(=O)(NCc1cc(-c2ccc(Cl)cc2)no1)c1ccc(Cl)cc1	2.8	44.1*	-0.9	7.5
CCC(C)NC(=O)CC(c1ccccc1)c1cc(C)ccc1O (configuration not stated)	-3.7	33.9*	-0.7	0.5
Cc1c(NC(=O)CN2C(=O)c3ccccc3C2=O)c(=O)n(-c2ccccc2)n1C	-7.9	-3.4	-0.4	-2.7
O=C(N[C@@H]1CC[C@@H](CCn2cc(-c3ccccn3)nn2)O[C@H]1CO)c1ccncc1	·	·	·	61.9*
CCOc1ccccc1/C=N/NC(=O)c1cccc(S(=O)(=O)N(CC)CC)c1	5.2	·	-1.3	-8.0
COc1ccccc1-n1cc(-c2ccc(C)cc2)[nH]c1=S	-5.2	2.3	1.5	-9.5
COc1ccc(C(=O)O)cc1S(N)(=O)=O	·	32.4*	-2.0	-4.1
SMILES	DYRK1A inh	CAL PDZ FP-1	CAL PDZ FP-2	ARNT-TACC3 inh
Cc1ccnc2c1ccc1cccnc12	29.0	-6.3	-2.9	63.2*
Cc1cccc(C(=O)Nc2ccc(C(=O)/C=C/c3ccncc3)cc2)c1	-1.7	-3.8	43.0*	5.9
Cc1noc(C)c1NC(=O)N(C)C[C@@H]1Oc2ccc(NC(=O)Nc3cccc4ccccc34)cc2C(=O)N([C@H](C)CO)C[C@H]1C	·	·	·	0.4
c1ccc(-c2csc(Nc3cccnc3)n2)nc1	6.0	·	0.1	45.4*
CCOC(=O)C1=CN(Cc2ccco2)S(=O)(=O)N(CC)C1c1ccc(C(F)(F)F)cc1 (configuration not stated)	2.4	78.5*	-0.4	0.0
Cc1ccc(C)c(N2CCN(S(=O)(=O)c3ccc(-c4ccc(=O)[nH]n4)o3)CC2)c1	0.1	44.1*	-0.6	-4.7
Cc1cc(NC(=O)CSc2nnc(C)o2)no1	0.7	-4.8	-1.3	46.8*
O=C1CN(C(=S)NC(=O)c2ccc(-c3ccccc3)cc2)CCN1	·	42.6*	-0.8	-4.1
CCC(=O)N(C)C[C@@H]1Oc2ncc(C#Cc3ccccc3)cc2C(=O)N([C@@H](C)CO)C[C@@H]1C	·	·	·	7.2
c1coc(CNc2nc(-c3cccs3)cs2)c1	-8.6	4.0	0.2	-1.2
CCOC(=O)C1CCCN(S(=O)(=O)c2ccc(Cl)nc2)C1 (configuration not stated)	-4.6	46.5*	0.9	-2.5
COc1ccc(CN(C)C[C@H]2Oc3ccc(NS(=O)(=O)c4cn(C)cn4)cc3C(=O)N([C@@H](C)CO)C[C@@H]2C)cc1	·	·	·	-4.0
COc1ccccc1C#Cc1cnc2c(c1)C(=O)N([C@@H](C)CO)C[C@@H](C)[C@H](CN(C)C(C)=O)O2	·	·	·	0.2
CC(C)(C)c1ccc(C(=O)Nc2ccc(N3CCOCC3)cc2)cc1	2.3	-0.7	-3.2	1.4
O=C(Nc1ccccc1C(=O)Nc1ccncc1)c1ccccc1	2.1	43.3*	-1.9	-4.6
Cc1ccc(C2C(C#N)=C(N)Oc3n[nH]c(-c4cccs4)c32)cc1 (configuration not stated)	8.9	2.2	-3.0	-2.9
C[C@@H]1CCCCO[C@H](CN(C)C(=O)Nc2ccccc2)[C@H](C)CN([C@H](C)CO)C(=O)c2cc(NC(=O)Nc3ccc(F)cc3)ccc2O1	·	·	·	-1.7
O=C(C[C@@H]1CC[C@H]2[C@@H](COC[C@H](O)CN2C(=O)Nc2ccccc2)O1)NCc1ccncn1	·	·	·	9.2
COc1ccc(COC(=O)C2CC(=O)N(Cc3ccccc3)C2)cc1 (configuration not stated)	5.9	+	0.3	-7.1
O=C(C=Cc1ccc2c(c1)OCO2)OCC=Cc1ccc2c(c1)OCO2	·	53.5*	0.6	1.4
Cc1noc(C)c1NC(=O)N(C)C[C@H]1Oc2ccc(NC(=O)CCN3CCOCC3)cc2CC(=O)N([C@H](C)CO)C[C@@H]1C	·	·	·	-11.6
C#CCOCCOCCOCCNc1nc(N2CCN(C(=O)CCCCCCCCCCNC(=O)[C@@H](CCC(=O)O)n3cc(CCCCCN)nn3)CC2)nc(N2CCN(C(=O)CCCCCCCCCCNC(=O)[C@H]([C@@H](C)CC)n3cc(CCCCCN)nn3)CC2)n1	-10.0	-7.1	-5.9	48.7*
CO[C@@H]1CN(C)C(=O)c2ccc(NC(=O)C3CCC3)cc2OC[C@@H](C)N(Cc2nccs2)C[C@H]1C	·	·	·	-5.1
Cc1ccc(-c2nn(C)c(=O)c3ccccc23)cc1CNS(C)(=O)=O	15.4	-2.8	-1.8	·
CO[C@H]1CN(C)C(=O)c2cc(NC(=O)c3ccno3)ccc2OC[C@H](C)N(S(C)(=O)=O)C[C@@H]1C	·	·	·	2.0
C[C@@H]1CCCCO[C@H](CN(C)CC2CCCCC2)[C@H](C)CN([C@@H](C)CO)C(=O)c2cc(NS(=O)(=O)c3cn(C)cn3)ccc2O1	·	·	·	-2.1
CCOC(=O)c1cnn(-c2ccccc2)c1N	-4.2	1.7	-1.6	-23.8
C[C@@H]1CCCCO[C@@H](CN(C)CC2CC2)[C@@H](C)CN([C@H](C)CO)C(=O)c2cc(NS(=O)(=O)c3ccccc3)ccc2O1	·	·	·	0.1
COc1ccc(CNC(=O)C(c2ccco2)N(C(=O)CNS(=O)(=O)c2ccccc2)c2ccccc2C)cc1 (configuration not stated)	7.8	91.8*	-1.4	-0.3
